From ChEMBL document CHEMBL4834447, “A gemcitabine-based conjugate with enhanced antitumor efficacy by suppressing HIF-1α expression under hypoxia” (Bioorg Med Chem, 2021)
Calls of active or inactive are those of the source. No cut-off for these calls is given here.

Assays:
[1] = (§1) Downregulation of HIF-1alpha in human A2780 cells at 1 uM incubated for 24 hrs in hypoxia condition by Western blot analysis relative to control; type: functional
Outline: (§2)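 A2780 cells were treated at the indicated concentrations for 24 h under hypoxia. They were lysed in Tris-Cl pH 6.8 buffer with SDS, glycerol, β-mercaptoethanol, PMSF and aprotinin, then centrifuged at 13000 rpm for 20 min at 4 °C. Proteins were resolved by SDS-PAGE and transferred to PVDF. Blots were probed for HIF-1α, p53 and GAPDH, with secondary antibody at 1:2000 for 1 h, and detected by chemiluminescence.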

[2] = tested on: A549; assay: Cytotoxicity against human A549 cells assessed as reduction in cell viability incubated for 72 hrs by MTT assay; type: functional, cell-based; conditions: A549, 72 h
Outline: (§3)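 In the MTT assay, logarithmic-phase cells were seeded at about 5 × 10⁴ cells/mL and preincubated 12 h. Cells were then exposed for 72 h at 37 °C under normoxia (20% O₂, 5% CO₂) to seven final concentrations, 1.25–80 μmol/L, diluted from DMSO stock. MTT (5 mg/mL) was added for 4 h, formazan was dissolved in DMSO, and absorbance was read at 570/630 nm. IC50 was calculated by the Bliss method; values are mean ± SD of three independent runs in duplicate.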

[3] = tested on: A549; assay: Cytotoxicity against human A549 cells assessed as reduction in cell viability incubated for 72 hrs in hypoxic condition by MTT assay; type: functional, cell-based; conditions: A549, 72 h
Outline: (§4)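 For the hypoxic MTT assay, cells were seeded at about 5 × 10⁴ cells/mL and preincubated 12 h under hypoxia (1% O₂, 5% CO₂, 94% N₂). They were then treated for 72 h at 37 °C with final concentrations of 1.25–80 μmol/L. MTT was added for 4 h and absorbance read at 570/630 nm. IC50 was obtained by the Bliss method; tests were repeated three times.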

[4] = tested on: A2780; assay: Cytotoxicity against human A2780 cells assessed as reduction in cell viability incubated for 72 hrs by MTT assay; type: functional, cell-based; conditions: A2780, 72 h; outline: as §3
[5] = tested on: L02; assay: Cytotoxicity against human L02 cells assessed as reduction in cell viability incubated for 72 hrs by MTT assay; type: cell-based; conditions: L02, 72 h; outline: as §3
[6] = tested on: A2780; assay: Cytotoxicity against human A2780 cells assessed as reduction in cell viability incubated for 72 hrs in hypoxic condition by MTT assay; type: functional, cell-based; conditions: A2780, 72 h; outline: as §4
[7] = tested on: MCF7; assay: Cytotoxicity against human MCF7 cells assessed as reduction in cell viability incubated for 72 hrs by MTT assay; type: functional, cell-based; conditions: MCF7, 72 h; outline: as §3
[8] = tested on: A2780; assay: Upregulation of p53 in human A2780 cells at 0.1 to 1 uM incubated for 24 hrs in hypoxia condition by Western blot analysis; type: functional, cell-based; conditions: dose 0.1-1 µM; outline: as §2
[9] = tested on: L02; assay: Cytotoxicity against human L02 cells assessed as reduction in cell viability incubated for 72 hrs in hypoxic condition by MTT assay; type: cell-based; conditions: L02, 72 h
[10] = tested on: A2780; assay: Induction of apoptosis in human A2780 cells assessed as early apoptotic cells at 0.5 uM incubated for 72 hrs in hypoxic condition by annexin-V-FITC and PI staining based flow cytometry analysis (reference value: 9.74 %); type: functional
[11] = tested on: A2780; assay: Induction of apoptosis in human A2780 cells assessed as necrotic cells at 0.5 uM incubated for 72 hrs by annexin-V-FITC and PI staining based flow cytometry analysis (reference value: 0.98 %); type: functional
[12] = tested on: A2780; assay: as §1; type: functional; outline: as §2
[13] = tested on: A2780; assay: Induction of cell cycle arrest in human A2780 cells assessed as G1 phase at 0.5 uM incubated for 24 hrs in hypoxic condition by PI staining based flow cytometry analysis (reference value: 56.83 %)
[14] = tested on: A2780; assay: Induction of cell cycle arrest in human A2780 cells assessed as G2/M phase at 0.5 uM incubated for 24 hrs by PI staining based flow cytometry analysis (reference value: 4.66 %)
[15] = tested on: A2780; assay: Induction of cell cycle arrest in human A2780 cells assessed as G2/M phase at 0.5 uM incubated for 24 hrs in hypoxic condition by PI staining based flow cytometry analysis (reference value: 8.38 %)
[16] = tested on: A2780; assay: Induction of apoptosis in human A2780 cells assessed as late apoptotic cells at 0.5 uM incubated for 72 hrs by annexin-V-FITC and PI staining based flow cytometry analysis (reference value: 1.71 %); type: functional
[17] = tested on: A2780; assay: Antitumor activity against human A2780 cells xenografted in BALB/c mouse assessed as reduction in tumor volume at 125 mg/kg, iv administered for 28 days and measured on day 28 relative to control; type: functional; design: scale not given: the % may be the effect or the level left; conditions: time 28 day
Outline: (§5)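 Female BALB/c nude mice, 5 weeks old, were implanted subcutaneously in the right armpit with 10⁷ A2780 cells in 0.1 mL PBS. At 100–150 mm³ (day 19) mice were randomized (5/group) and dosed by tail-vein injection once weekly for 4 weeks. GEM-5 was given in DMF:Tween 80:5% dextrose (10:2:88); vehicle controls received 5% dextrose. Volume was measured by caliper (V = AB²/2) every 3 days. Tumors were weighed after sacrifice, giving the tumor inhibitory rate.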

[18] = tested on: A2780; assay: Induction of cell cycle arrest in human A2780 cells assessed as S phase at 0.5 uM incubated for 24 hrs by PI staining based flow cytometry analysis (reference value: 20.11 %)
[19] = tested on: A2780; assay: Induction of apoptosis in human A2780 cells assessed as viable cells at 0.5 uM incubated for 72 hrs by annexin-V-FITC and PI staining based flow cytometry analysis (reference value: 91.95 %); type: functional; conditions: read-out: Activity
[20] = tested on: A2780; assay: Induction of cell cycle arrest in human A2780 cells assessed as G1 phase at 0.5 uM incubated for 24 hrs by PI staining based flow cytometry analysis (reference value: 75.23 %)
[21] = tested on: A2780; assay: Induction of apoptosis in human A2780 cells assessed as viable cells at 0.5 uM incubated for 72 hrs in hypoxic condition by annexin-V-FITC and PI staining based flow cytometry analysis (reference value: 81.05 %); type: functional; conditions: read-out: Activity
[22] = tested on: A2780; assay: Induction of apoptosis in human A2780 cells assessed as late apoptotic cells at 0.5 uM incubated for 72 hrs in hypoxic condition by annexin-V-FITC and PI staining based flow cytometry analysis (reference value: 6.17 %); type: functional
[23] = tested on: A2780; assay: Induction of apoptosis in human A2780 cells assessed as necrotic cells at 0.5 uM incubated for 72 hrs in hypoxic condition by annexin-V-FITC and PI staining based flow cytometry analysis (reference value: 3.04 %); type: functional
[24] = tested on: A2780; assay: Induction of apoptosis in human A2780 cells assessed as early apoptotic cells at 0.5 uM incubated for 72 hrs by annexin-V-FITC and PI staining based flow cytometry analysis (reference value: 5.35 %); type: functional
[25] = tested on: A2780; assay: Antitumor activity against human A2780 cells xenografted in BALB/c mouse assessed as reduction in tumor growth at 125 mg/kg, iv administered for 28 days and measured on day 28 relative to control; type: functional; conditions: 672 h, time 28 day, read-out: TGI; outline: as §5
[26] = tested on: A2780; assay: Induction of cell cycle arrest in human A2780 cells assessed as S phase at 0.5 uM incubated for 24 hrs in hypoxic condition by PI staining based flow cytometry analysis (reference value: 34.79 %)
[27] = Toxicity in BALB/c mouse xenografted with human A2780 cells assessed as effect on body weight at 125 mg/kg, iv administered for 28 days and measured on day 28; type: organism-based; conditions: in vivo, 672 h, time 28 day
Outline: (§6)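 The A2780 subcutaneous xenograft was set up in female BALB/c nude mice. Weekly i.v. tail-vein dosing ran for 4 weeks, starting at 100–150 mm³ tumor size (5 mice/group), with DMF:Tween 80:5% dextrose (10:2:88) as the formulation and a 5% dextrose vehicle control. Body weight was recorded every three days over 28 days.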

[28] = tested on: A2780; assay: Downregulation of HIF-1alpha in human A2780 cells incubated for 24 hrs in hypoxia condition by Western blot analysis; type: functional, cell-based; conditions: dose 0.1-1 µM; outline: as §2
[29] = tested on: A2780; assay: Potency index, ratio of IC50 of GEM to IC50 of compound for cytotoxicity against human A2780 cells assessed as reduction in cell viability incubated for 72 hrs by MTT assay; type: functional
Outline: (§7)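 The fold value is the IC50 of gemcitabine divided by the compound's IC50. Both IC50s come from 72 h normoxic MTT assays (1.25–80 μmol/L, Bliss method, three independent runs).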

[30] = tested on: MCF7; assay: Potency index, ratio of IC50 of GEM to IC50 of compound for cytotoxicity against human MCF7 cells assessed as reduction in cell viability incubated for 72 hrs by MTT assay; type: functional; outline: as §7
[31] = Toxicity in BALB/c mouse xenografted with human A2780 cells assessed as effect on body weight at 271 mg/kg, iv administered for 28 days and measured on day 28; type: organism-based; conditions: in vivo, 672 h, time 28 day; outline: as §6
[32] = tested on: A2780; assay: Antitumor activity against human A2780 cells xenografted in BALB/c mouse assessed as reduction in tumor growth at 271 mg/kg, iv administered for 28 days and measured on day 28 relative to control; type: functional; conditions: 672 h, time 28 day, read-out: TGI; outline: as §5
[33] = tested on: A2780; assay: Antitumor activity against human A2780 cells xenografted in BALB/c mouse assessed as reduction in tumor hypoxia at 271 mg/kg, iv administered for 28 days and measured on day 28 by DAPI staining based confocal microscopic analysis; type: functional, organism-based; conditions: time 28.0 day
Outline: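 Tumor sections from the weekly i.v.-dosed A2780 xenograft mice were stained for hypoxia with the pimonidazole kit. This used FITC anti-pimonidazole antibody (1:100) plus HRP rabbit anti-FITC secondary (1:100), with DAPI for nuclei. Green hypoxic areas were imaged by confocal microscopy. Three independent experiments were run.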

[34] = tested on: A2780; assay: Antitumor activity against human A2780 cells xenografted in BALB/c mouse assessed as reduction in tumor volume at 271 mg/kg, iv administered for 28 days and measured on day 28 relative to control; type: functional; design: scale not given: the % may be the effect or the level left; conditions: time 28 day; outline: as §5
[35] = tested on: A549; assay: Potency index, ratio of IC50 of GEM to IC50 of compound for cytotoxicity against human A549 cells assessed as reduction in cell viability incubated for 72 hrs by MTT assay; type: functional; outline: as §7

OCc1ccc(-c2nn(Cc3ccccc3)c3ccccc23)o1 gave an Activity [1] of 50%, an IC50 [2] of over 80000 nM and an IC50 [3] of 25.6 µM. The IC50 [4] was over 80000 nM, the IC50 [5] was over 80 µM and the IC50 [6] was 20400 nM. The IC50 [7] was over 80 µM, the Activity [8] was “inactive” and the IC50 [9] was 26.6 µM.
With Cl.Nc1ccn([C@@H]2O[C@H](CO)[C@@H](O)C2(F)F)c(=O)n1 [GEMCITABINE HYDROCHLORIDE] the Activity [10] was 25%, the Activity [11] was 8.98% and the Activity [12] was “inactive”. The Activity [13] was 37.21%, the Activity [14] was 5.95% and the IC50 [2] was 2310 nM. The Activity [15] was 2.7%, the IC50 [3] was 14.7 µM and the Activity [16] was 34.42%. The IC50 [4] was 1250 nM, the Activity [17] was 29.37% and the IC50 [5] was 11.9 µM. The IC50 [6] was 1380 nM, the IC50 [7] was 6.35 µM and the Activity [8] was “Dose-Dependent Effect”. For the same compound, the Activity [18] was 51.54%, the viability at 0.5 µM [19] was 51.6% and the Activity [20] was 42.51%. For the same compound, the viability at 0.5 µM [21] was 53%, the Activity [22] was 19.51% and the Activity [23] was 2.44%. It also gave an Activity [24] of 5.02%, an IC50 [9] of 4.51 µM and an inhibition in vivo at 125 mg/kg [25] of 69.7%. For the same compound, the Activity [26] was 60.08% and the Activity [27] was “Non-Toxic”.
For Nc1ccn([C@@H]2O[C@H](COC(=O)CCC(=O)OCc3ccc(-c4nn(Cc5ccccc5)c5ccccc45)o3)[C@@H](O)C2(F)F)c(=O)n1, the Activity [10] was 48.48%, the Activity [11] was 12.08% and the Activity [28] was “Dose-Dependent Effect”. The Activity [13] was 19.37%, the Activity [14] was 19.24% and the “Ratio IC50” value [29] was 9.6. The “Ratio IC50” value [30] was 2.4, the Activity [31] was “Non-Toxic” and the IC50 [2] was 370 nM. The Activity [15] was 7.99%, the IC50 [3] was 3.03 µM and the Activity [16] was 48.82%. For the same compound, the IC50 [4] was 130 nM, the Activity [17] was 46.09% and the IC50 [5] was 4.43 µM. The inhibition in vivo at 271 mg/kg [32] was 64.6%, the IC50 [6] was 30 nM and the IC50 [7] was 2.6 µM. For the same compound, the Activity [33] was “Active”, the Activity [34] was 36.61% and the Activity [8] was “Dose-Dependent Effect”. The Activity [18] was 63.02%, the viability at 0.5 µM [19] was 35.2% and the Activity [20] was 17.74%. For the same compound, the viability at 0.5 µM [21] was 18%, the Activity [22] was 32.41% and the Activity [23] was 1.13%. For the same compound, the Activity [24] was 3.85%, the “Ratio IC50” value [35] was 6.2 and the IC50 [9] was 3.04 µM. The inhibition in vivo at 125 mg/kg [25] was 55.1%, the Activity [26] was 72.64% and the Activity [27] was “Non-Toxic”.
